Source: ChEMBL document CHEMBL1131051, “Novel combretastatin analogues effective against murine solid tumors: design and structure-activity relationships” (J Med Chem, 1998)

Assays:
Colon 26 [1] = assay: Growth inhibition of colon 26 adenocarcinoma cells by 50 %.; assay type: functional, cell-based; details: Mus musculus
Procedure, shortened: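 Murine Colon 26 adenocarcinoma cells were kept in RPMI-1640 with 10% FBS. Cells were seeded at 1×10^5 cells/ml in 96-well plates and held 24 h at 37 °C in CO2. They were then exposed to a range of compound concentrations for 48 h, and viable cells were counted by MTT dye reduction. IC50 is the mean of three independent assays.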

Tubulin = Tubulin (Bos taurus, UniProt Q6B856+Q862L2+Q862F3); assay: Inhibitory activity against tubulin polymerization; assay type: protein assay
Procedure, shortened: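 Tubulin polymerization was started with GTP. It was followed turbidimetrically at 350 nm at 37 °C, and extent was read after 20 min incubation. IC50 was determined graphically, averaging three independent assays.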

Colon 26 [2] = assay: (§1) Antitumor activity at dose 40 mg/kg in colon26 cells; assay type: functional, Mus musculus
Procedure, shortened: (§2)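 Tumor fragments (5 mg) implanted sc on day 0: Colon 26 into CD2F1 mice, Colon 38 or 3LL into BD2F1 mice, HCT-15 into ICR nu/nu mice. Dosing iv on days 7, 11 and 15. On day 21, two caliper diameters were measured; tumor weight = length × width²/2. IR (%) = (1 − T/C) × 100, from mean treated versus control tumor weights.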

Colon 26 [3] = assay: Antitumor activity at dose 5 mg/kg in murine colon26 cells; assay type: functional, Mus musculus
Colon 26 [4] = assay: Antitumor activity at dose 160 mg/kg in murine colon26 cells; assay type: functional, Mus musculus
MC-38 [5] = assay: Antitumor activity at dose 10 mg/kg in Murine colon38 cells; assay type: functional, Mus musculus; procedure, shortened: as §2
Colon 26 [6] = assay: Antitumor activity at dose 10 mg/kg in murine colon26 cells; assay type: functional, Mus musculus; procedure, shortened: as §2
HCT-15 [7] = assay: Antitumor activity at dose 10 mg/kg in HCT-15 cells; assay type: functional, Mus musculus; procedure, shortened: as §2
[8] = tested on: Lewis lung carcinoma cell line; assay: Antitumor activity at dose 40 mg/kg in Lewis lung carcinoma cells (3LL) cells; assay type: functional, Mus musculus; procedure, shortened: as §2
MC-38 [9] = assay: Antitumor activity at dose 10 mg/kg in colon38 cells; assay type: functional, Mus musculus; procedure, shortened: as §2
[10] = as §1; assay type: functional, Mus musculus; procedure, shortened: as §2
HCT-15 [11] = assay: Antitumor activity at dose 40 mg/kg in HCT-15 cells; assay type: functional, Mus musculus; procedure, shortened: as §2

Row | IC50 (Tubulin) [µM] | SMILES | IC50 (Colon 26 [1]) [µM] | further results
1 | 4 | COc1ccc(/C=C(/C=O)c2cc(OC)c(OC)c(OC)c2)cc1 | 0.213 | 
2 | > 20 | COc1cc(/C(C#N)=C/c2ccc(C)c(N)c2)cc(OC)c1OC | 0.722 | 
3 | > 20 | COc1ccc(/C=C(/CN)c2cc(OC)c(OC)c(OC)c2)cc1 | > 3 | 
4 | 6 | COc1cc(/C(C#N)=C\c2ccc(Cl)c(N)c2)cc(OC)c1OC | 0.0581 | 
5 | 7 | COc1ccc(CC(C#N)c2cc(OC)c(OC)c(OC)c2)cc1N (stereo unspecified) | 0.0225 | 
6 | 10 | COc1ccc(/C=C(/C#N)c2cc(OC)c(OC)c(OC)c2)cc1NC(C)=O | 0.0183 | 
7 | 10 | COc1cc(/C(C#N)=C\c2ccc(C)c(N)c2)cc(OC)c1OC | 0.0617 | 
8 | > 20 | COc1ccc(/C=C(/CO)c2cc(OC)c(OC)c(OC)c2)cc1 | 0.363 | 
9 | 3 | COc1ccc(/C=C(/C(N)=O)c2cc(OC)c(OC)c(OC)c2)cc1N | 0.195 | 
10 | > 20 | COc1ccc(/C=C(\C#N)c2cc(OC)c(OC)c(OC)c2)cc1[N+](=O)[O-] | > 3 | 

More lines, now with the values behind:

Row | SMILES | IC50 (Tubulin) [µM] | IC50 (Colon 26 [1]) [µM] | further results
11 | COc1cc(/C=C\c2ccc(C)c(N)c2)cc(OC)c1OC.Cl |  |  | IR (Colon 26 [2]): 62%
12 | COc1cc(/C(C#N)=C\c2ccc(Cl)c(N)c2)cc(OC)c1OC.Cl |  |  | IR (Colon 26 [3]): -23%
13 | COc1ccc(/C=C(/C#N)c2ccc(OC)c(OC)c2)cc1N | 7 | 0.0081 | 
14 | COc1ccc(/C=C(/C#N)c2cc(OC)c(OC)c(OC)c2)cn1 | > 20 | 2.37 | 
15 | COc1ccc(/C=C(/C#N)c2cc(OC)c(OC)c(OC)c2)cc1 | 6 | 0.018 | 
16 | COc1ccc(/C=C(/C#N)c2cc(OC)c(OC)c(OC)c2)cc1N | 10 | 0.0059 | 
17 | COc1ccc(/C=C\c2cc(OC)c(OC)c(OC)c2)cc1O [COMBRETASTATIN A4] |  | 0.018 | IR (Colon 26 [4]): 31%
18 | COc1cc(/C(C#N)=C\c2ccc(C)c(N)c2)cc(OC)c1OC.Cl |  |  | IR (Colon 26 [3]): 11%
19 | COc1ccc(/C=C(/C[N+](C)(C)C)c2cc(OC)c(OC)c(OC)c2)cc1.[I-] | > 20 | > 3 | 
20 | COc1ccc(/C=C(/C#N)c2ccccc2)cc1N | 8 | 0.036 | 
21 | COc1cc(/C=C\c2ccc(Cl)c(N)c2)cc(OC)c1OC | 3 | 0.0689 | 
22 | COc1ccc(/C=C(/C#N)c2cc(OC)c(OC)c(OC)c2)cc1[N+](=O)[O-] | 5 | 0.135 | 
23 | COc1ccc(/C=C(/C#N)c2cc(OC)c(OC)c(OC)c2)cc1N.Cl |  |  | IR (MC-38 [5]): 75%; IR (Colon 26 [6]): 77%; IR (HCT-15 [7]): 28%; IR [8]: 59%
24 | COc1ccc(/C(C#N)=C\c2cc(OC)c(OC)c(OC)c2)cc1N | 5 | 0.235 | 
25 | COc1cc(/C=C\c2ccc(C)c(N)c2)cc(OC)c1OC | 4 | 0.0435 | 
26 | COc1ccc(/C=C\c2cc(OC)c(OC)c(OC)c2)cc1N.Cl |  |  | IR (MC-38 [9]): 72%; IR [10]: 62%; IR (Colon 26 [2]): 69%; IR (HCT-15 [11]): 53%; IR [8]: 65%
27 | COc1ccc(/C=C(\C#N)c2cc(OC)c(OC)c(OC)c2)cc1N | > 20 | 0.0126 | 
28 | COc1ccc(/C=C(\C#N)c2cc(OC)c(OC)c(OC)c2)cc1 | > 20 | 0.0637 | 
29 | COc1ccc(/C=C(/C#N)c2cc(OC)c(OC)c(OC)c2)cc1O | 5 | 0.0235 | 
30 | COc1ccc(/C=C\c2cc(OC)c(OC)c(OC)c2)cc1N |  | 0.0051 | 
31 | COc1ccc(/C(=C\c2cc(OC)c(OC)c(OC)c2)C(N)=O)cc1N |  | 0.223 | 
32 | COc1ccc(CC(C#N)c2cc(OC)c(OC)c(OC)c2)cn1 (stereo unspecified) | > 20 | > 3 | 
33 | COc1ccc(/C(C#N)=C\c2ccc(OC)c(N)c2)cc1 | 9 | 1.43 | 
